# The source made the active and inactive calls. No cut-off for these calls is given here.
# Legend:
# HCT-116 [1] = test: Antitumor activity against human HCT116 cells xenografted in athymic nude BALB/c mouse assessed as tumor growth inhibition at 100 mpk, po measured 2 times every week relative to control; assay type: functional; conditions: HCT-116, po, read-out: TGI
# Outline: (§1)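 Female BALB/c-nu/nu mice, 6–8 weeks, given 2 × 10^6 HCT116 cells in 0.2 mL saline s.c. right flank; randomized at 100–200 mm3. Daily oral dosing in 0.5% cmc with Tween 80; vehicle controls.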
# Mus musculus [2] = test: In vivo inhibition of HDAC in tumor of human HGC27 cells xenografted in athymic nude BALB/c mouse assessed as increase in acetylated histone-H3 expression by DAB staining based immunohistochemistry method; assay type: functional, organism-based
# Outline: (§2)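 HGC-27 xenograft tumors from treated and vehicle mice immunostained for Ki67, Ac-H3 and p-AKT(S473) (200×); integrated optical density analysed; mean ± SEM, n = 5−7, one-way ANOVA versus vehicle.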
# Mus musculus [3] = test: In vivo inhibition of PI3K in tumor of human HGC27 cells xenografted in athymic nude BALB/c mouse assessed as reduction in phosphorylated AKT expression at S473 residue by DAB staining based immunohistochemistry method; assay type: functional, organism-based; outline: as §2
# HGC-27 = test: Antitumor activity against human HGC27 cells xenografted in athymic nude BALB/c mouse assessed as tumor growth inhibition at 100 mpk, po measured 2 times every week; assay type: functional; conditions: HGC-27, po, read-out: TGI
# Homo sapiens [4] = species: Homo sapiens; test: Inhibition of PI3K in human HCT116 cells assessed as reduction in AKT phosphorylation at T308 residue at 0.5 to 5 uM after 16 hrs by Western blot analysis; assay type: cell-based
# Outline: (§3)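 Immunoblot of HCT116 lysates (RIPA). 40 μg protein per lane on 10−12% SDS-PAGE, transferred to nitrocellulose, blocked 0.5 h in 5% milk/TBST. Primary antibodies 1:1000 overnight at 4 °C, secondary 1:1000 for 1 h, bands visualized by enhanced ECL.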
# HCT-116 [5] = test: Antitumor activity against human HCT116 cells xenografted in po dosed athymic nude BALB/c mouse assessed as tumor growth inhibition measured 2 times every week; assay type: functional, organism-based; outline: as §1
# [6] = Half life in mouse liver microsomes preincubated for 5 mins followed by NADPH addition by LC/MS analysis; assay type: ADME, Microsome
# Outline: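 Mouse liver microsomes (0.5 mg/mL protein) with compound preincubated 5 min at 37 °C, started with NADPH; quenched with acetonitrile at time points; LC/MS. T1/2 = 0.693/K from ln(concentration) vs time; Clint scaled with factor 3937.5.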
# [7] = Drug level in BALB/c mouse plasma xenografted with human HGC27 cells at 30 mg/kg, ip measured 0.5 hrs post last dose; assay type: ADME, organism-based
# Outline: (§4)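 HGC-27 xenografted nude mice dosed po (0.5% cmc/Tween 80) or ip (saline); at end of treatment, 0.5 h after final dose, plasma and tumor tissue collected and compound concentration measured (ng/mL plasma, ng/g tumor).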
# [8] = Drug metabolism in rat bile assessed as hydrolyzed metabolite formation at 0.74 mg/kg, iv after 1 hr by LC/MS/MS analysis; assay type: ADME, organism-based; conditions: in vivo
# [9] = target: Phosphatidylinositol 4-phosphate 3-kinase C2 domain-containing subunit beta (Homo sapiens) (UniProt O00750); test: Binding affinity to wild-type human […] length PIK3C2B (M1 to L1634 residues) expressed in mammalian expression system assessed as residual binding level at 1 uM by Kinomescan method relative to control
# Sequence of Phosphatidylinositol 4-phosphate 3-kinase C2 domain-containing subunit beta (Homo sapiens) (O00750 whole entry, the tested form may be a part): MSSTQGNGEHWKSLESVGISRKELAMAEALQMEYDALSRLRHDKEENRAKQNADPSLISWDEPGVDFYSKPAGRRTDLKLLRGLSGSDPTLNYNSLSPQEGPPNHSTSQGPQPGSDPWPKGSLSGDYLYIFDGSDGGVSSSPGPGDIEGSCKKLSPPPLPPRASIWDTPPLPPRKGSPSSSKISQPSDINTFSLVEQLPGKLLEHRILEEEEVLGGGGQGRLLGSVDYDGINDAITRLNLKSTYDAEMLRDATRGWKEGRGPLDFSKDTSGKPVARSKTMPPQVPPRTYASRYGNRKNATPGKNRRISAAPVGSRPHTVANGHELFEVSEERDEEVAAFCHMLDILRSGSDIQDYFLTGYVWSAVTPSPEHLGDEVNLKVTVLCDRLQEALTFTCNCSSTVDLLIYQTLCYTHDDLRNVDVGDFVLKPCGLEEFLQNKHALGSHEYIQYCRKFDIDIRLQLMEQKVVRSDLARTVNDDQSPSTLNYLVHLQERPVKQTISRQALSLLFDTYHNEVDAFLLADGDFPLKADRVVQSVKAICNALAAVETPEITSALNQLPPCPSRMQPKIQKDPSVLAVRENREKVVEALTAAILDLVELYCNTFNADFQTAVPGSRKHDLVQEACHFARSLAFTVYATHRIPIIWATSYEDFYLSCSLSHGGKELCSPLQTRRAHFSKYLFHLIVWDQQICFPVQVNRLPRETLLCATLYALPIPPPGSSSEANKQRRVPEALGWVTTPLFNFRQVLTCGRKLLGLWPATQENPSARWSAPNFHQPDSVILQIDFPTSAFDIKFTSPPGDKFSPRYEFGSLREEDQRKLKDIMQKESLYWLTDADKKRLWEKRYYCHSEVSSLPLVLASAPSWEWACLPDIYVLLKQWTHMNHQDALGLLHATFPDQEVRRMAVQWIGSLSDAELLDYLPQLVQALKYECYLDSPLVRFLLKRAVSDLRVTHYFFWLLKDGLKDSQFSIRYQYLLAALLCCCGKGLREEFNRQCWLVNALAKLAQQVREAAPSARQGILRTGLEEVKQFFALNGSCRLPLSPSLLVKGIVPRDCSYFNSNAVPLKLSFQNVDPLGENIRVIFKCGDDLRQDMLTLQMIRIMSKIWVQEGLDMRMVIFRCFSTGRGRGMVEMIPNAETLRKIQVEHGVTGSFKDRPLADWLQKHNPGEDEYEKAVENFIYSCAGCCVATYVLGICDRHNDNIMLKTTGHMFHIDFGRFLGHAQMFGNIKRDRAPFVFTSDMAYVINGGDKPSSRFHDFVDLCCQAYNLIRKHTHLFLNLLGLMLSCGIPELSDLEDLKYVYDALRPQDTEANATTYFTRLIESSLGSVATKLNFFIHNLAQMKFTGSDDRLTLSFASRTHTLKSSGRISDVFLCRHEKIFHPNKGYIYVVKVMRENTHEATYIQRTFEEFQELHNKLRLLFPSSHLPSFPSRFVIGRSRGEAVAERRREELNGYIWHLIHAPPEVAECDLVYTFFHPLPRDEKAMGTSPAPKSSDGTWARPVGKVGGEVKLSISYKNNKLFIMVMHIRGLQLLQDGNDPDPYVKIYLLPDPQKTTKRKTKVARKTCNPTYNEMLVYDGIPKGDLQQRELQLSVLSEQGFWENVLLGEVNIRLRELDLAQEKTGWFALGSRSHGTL
# Outline: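 Kinomescan binding screen at 1 μM across 97 kinases.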
# [10] = Terminal half life in ICR mouse at 3 mg/kg, iv measured after 0.033 to 24 hrs by LC/MS/MS analysis; assay type: ADME, organism-based; conditions: in vivo, read-out: beta t1/2 (converted)
# Outline: (§5)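 Male-unspecified ICR mice, 3 per group iv (3 mg/kg in 10% DMSO/saline) and 5 per group po (30 mg/kg in 0.5% cmc/0.3% Tween 80). Blood sampled 0.033 (iv) or 0.083 (po) to 24 h. Plasma extracted with acetonitrile, analysed by LC/MS/MS; noncompartmental analysis.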
# [11] = Half life in mouse plasma at 0.02 mM by LC/MS analysis; assay type: ADME, cell-free
# Outline: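 Spiking solution of 0.02 mM compound, 0.05 mM sodium phosphate, 0.5% BSA prewarmed 5 min at 37 °C, mixed with prewarmed mouse plasma; quenched with acetonitrile at time points; LC/MS; T1/2 = 0.693/K from ln(concentration) vs time.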
# [12] = Drug level in tumor of human HGC27 cells xenografted in BALB/c mouse at 30 mg/kg, ip measured 0.5 hrs post last dose; assay type: ADME, organism-based, Neoplasm; conditions: read-out: Drug uptake; outline: as §4
# [13] = Toxicity in athymic nude BALB/c mouse xenografted with human HCT116 cells assessed as reduction in body weight at 100 to 150 mpk, po measured 2 times every week; assay type: organism-based; conditions: in vivo
# [14] = Drug level in tumor of human HGC27 cells xenografted in BALB/c mouse at 100 mg/kg, po measured 0.5 hrs post last dose; assay type: ADME, organism-based, Neoplasm; conditions: read-out: Drug uptake; outline: as §4
# Homo sapiens [15] = species: Homo sapiens; test: Inhibition of HDAC/PI3K in human HCT116 cells assessed as increase in cleaved caspase-3 level at 0.5 to 5 uM after 16 hrs by Western blot analysis; assay type: cell-based; outline: as §3
# [16] = Terminal half life in ICR mouse at 30 mg/kg, po measured after 0.083 to 24 hrs by LC/MS/MS analysis; assay type: ADME, organism-based; conditions: in vivo, read-out: beta t1/2 (converted); outline: as §5
# [17] = target: Phosphatidylinositol 4,5-bisphosphate 3-kinase catalytic subunit alpha isoform (Homo sapiens, UniProt P42336); test: Inhibition of recombinant human PI3Kalpha using PIP2 as substrate incubated for 1 hr by kinase-glo assay
# Sequence of Phosphatidylinositol 4,5-bisphosphate 3-kinase catalytic subunit alpha isoform (P42336 whole entry, canonical isoform): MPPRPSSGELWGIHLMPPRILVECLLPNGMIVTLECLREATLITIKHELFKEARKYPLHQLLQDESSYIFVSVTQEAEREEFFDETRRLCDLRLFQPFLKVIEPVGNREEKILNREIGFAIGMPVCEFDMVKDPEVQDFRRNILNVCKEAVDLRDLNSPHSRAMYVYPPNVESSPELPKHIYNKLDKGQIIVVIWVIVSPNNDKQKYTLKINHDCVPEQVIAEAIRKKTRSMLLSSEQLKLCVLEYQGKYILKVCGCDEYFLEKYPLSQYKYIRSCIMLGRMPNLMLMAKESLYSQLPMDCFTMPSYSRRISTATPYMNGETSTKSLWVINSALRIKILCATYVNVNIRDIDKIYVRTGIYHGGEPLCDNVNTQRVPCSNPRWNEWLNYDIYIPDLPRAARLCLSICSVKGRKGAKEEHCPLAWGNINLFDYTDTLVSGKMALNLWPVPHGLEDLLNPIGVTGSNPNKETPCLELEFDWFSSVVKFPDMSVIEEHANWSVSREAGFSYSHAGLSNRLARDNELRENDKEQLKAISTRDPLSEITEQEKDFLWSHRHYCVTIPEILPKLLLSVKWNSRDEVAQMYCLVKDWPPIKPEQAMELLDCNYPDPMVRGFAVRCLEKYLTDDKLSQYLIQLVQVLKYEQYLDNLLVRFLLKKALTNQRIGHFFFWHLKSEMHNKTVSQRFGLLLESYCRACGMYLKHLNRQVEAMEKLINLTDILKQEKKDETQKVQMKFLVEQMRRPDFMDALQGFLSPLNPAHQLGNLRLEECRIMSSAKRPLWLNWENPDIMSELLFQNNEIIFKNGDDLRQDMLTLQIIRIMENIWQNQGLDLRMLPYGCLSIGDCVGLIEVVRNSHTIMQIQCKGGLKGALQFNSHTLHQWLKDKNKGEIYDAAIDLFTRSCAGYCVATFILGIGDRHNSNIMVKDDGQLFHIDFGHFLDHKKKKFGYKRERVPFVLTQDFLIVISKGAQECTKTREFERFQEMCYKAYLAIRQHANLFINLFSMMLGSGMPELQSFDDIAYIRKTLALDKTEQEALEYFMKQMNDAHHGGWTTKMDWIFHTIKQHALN
# Histone deacetylase 1 = Histone deacetylase 1 (Homo sapiens, UniProt Q13547); test: Inhibition of recombinant C-terminal His/FLAG-tagged HDAC1 (unknown origin) expressed in baculovirus infected Sf9 insect cells using Ac-peptide as substrate preincubated for 15 mins followed by substrate addition and measured after 1 hr
# Sequence of Histone deacetylase 1 (Q13547 whole entry): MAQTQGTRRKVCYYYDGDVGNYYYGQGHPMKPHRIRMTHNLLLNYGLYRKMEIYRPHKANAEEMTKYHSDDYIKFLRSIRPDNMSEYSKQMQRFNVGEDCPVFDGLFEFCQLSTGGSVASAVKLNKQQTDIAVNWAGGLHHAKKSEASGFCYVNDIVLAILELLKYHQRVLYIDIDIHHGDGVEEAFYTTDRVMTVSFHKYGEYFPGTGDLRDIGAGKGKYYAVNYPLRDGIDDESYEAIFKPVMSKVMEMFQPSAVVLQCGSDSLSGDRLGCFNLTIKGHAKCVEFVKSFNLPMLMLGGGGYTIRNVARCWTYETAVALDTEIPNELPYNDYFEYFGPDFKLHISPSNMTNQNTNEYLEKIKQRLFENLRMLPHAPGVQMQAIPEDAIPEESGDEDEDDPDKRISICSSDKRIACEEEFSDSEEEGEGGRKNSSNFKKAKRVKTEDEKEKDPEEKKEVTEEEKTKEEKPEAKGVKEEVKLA
# [18] = Selectivity index, ratio of IC50 for human LO2 cells to IC50 for human HCT116 cells; assay type: toxicity; conditions: LO2 cells and HCT116 cells, read-out: Ratio IC50
# Outline: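 Ratio of IC50s from the MTT assay: PBMC or LO2 cells versus HCT116. Cells seeded at 2000/well, attached overnight at 37 °C, treated 96 h, MTT 4 h, formazan dissolved in DMSO, A570.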
# Homo sapiens [19] = species: Homo sapiens; test: Inhibition of PI3K in human HCT116 cells assessed as reduction in AKT phosphorylation at T308 residue at 0.02 to 0.5 uM after 16 hrs by Western blot analysis; assay type: cell-based; outline: as §3
# [20] = target: Histone deacetylase (Homo sapiens) (UniProt Q13547+O15379+Q9UBN7+Q92769+Q9UQL6+Q8WUI4+Q9BY41+Q96DB2+P56524+Q9UKV0+Q969S8); test: Inhibition of HDAC in human HCT116 cells assessed as increase in acetylated histone H3 levels after 16 hrs by Western blot analysis; assay type: cell-based
# Outline: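 HCT116 cells lysed in RIPA after washes in cold PBS. 40 μg protein run on 10−12% SDS-PAGE and transferred to nitrocellulose. Membrane blocked in 5% milk/TBST for 0.5 h, primary antibodies 1:1000 overnight at 4 °C, secondary 1:1000 for 1 h, ECL detection.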
structure (smiles),measurement,setting,value
COc1ncc(-c2cc(OCCCCCCC(=O)NO)c3ncnc(C)c3c2)cc1F,inhibition in vivo at 100 mg/kg,HCT-116 [1],18.3%
same,inhibition,Mus musculus [2],Active
same,inhibition,Mus musculus [3],Active
same,inhibition in vivo at 100 mg/kg,HGC-27,15.2%
same,inhibition,Homo sapiens [4],Active
same,Activity,HCT-116 [5],Dose-dependent effect
same,half-life,[6],24.6 min
same,concentration at 0.5 h,[7],577 ng/mL
same,Drug metabolism,[8],Metabolite_Detected
same,Activity,[9],27%
same,half-life,[10],19.8 min
same,half-life at 20 µM,[11],72 min
same,concentration at 0.5 h,[12],370 ng/g
same,Activity,[13],Toxic
same,concentration at 0.5 h,[14],36.6 ng/g
same,inhibition,Homo sapiens [15],Active
same,half-life,[16],124 min
COc1ccc(-c2cc(OCCN(C)c3ncc(C(=O)NO)cn3)c3ncnc(C)c3c2)cn1,IC50,[17],226 nM
same,IC50,Histone deacetylase 1,1.3 nM
same,selectivity ratio,[18],1430
same,inhibition,Homo sapiens [19],Active
same,inhibition,[20],Dose-dependent effect

# From ChEMBL document CHEMBL4311940, “Design, Synthesis, and Biological Evaluation of 4-Methyl Quinazoline Derivatives as Anticancer Agents Simultaneously Targeting Phosphoinositide 3-Kinases and Histone Deacetylases” (J Med Chem, 2019)
